In the library only some 3.7% were active in any assay of this set; here they are far more common.
KCNK3 block: human KCNK3 channel inhibition, primary screen | O14649 | CHO-KCNK3 thallium flux, FluxOR fluorescence; stronger effect = lower value | B-score at 10 µM | hit rate 0.84% among 340,000 | AID 602410;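 active = B-score under library mean minus 4 SD, starting fluorescence ratio at most library mean plus 5 SD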;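 also: more negative B-score means stronger inhibition of thallium flux through KCNK3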
KCNQ1 act: human KCNQ1 channel potentiation or activation; CHO-K1 KCNQ1, thallium flux FluxOR fluorescence; stronger effect = higher value; B-score at 10 µM; hit rate 0.35% among 310,000; AID 2648;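 active = fluorescence ratio B-score, a plate-corrected score, at least three library SD, with initial intensity B-score within 5 SD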
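Doses: Single concentration per compound, DMSO matched to controls | Test system: KCNQ1-transfected CHO-K1 cells | Timing: 90 min dye loading and 20 min compound exposure, both at room temperature | Measured by: Kinetic FluxOR thallium fluorescence, 10-s 1-Hz baseline, 110-s post-stimulus read | Medium: Assay buffer with matched DMSO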
Kir21 block: inhibitors of mouse Kir2.1 inward-rectifier potassium channel. HEK293-Kir2.1, FluxOR thallium flux fluorescence; stronger effect = lower value. hit rate 0.85% among 310,000. B-score at 10 µM. P35561;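 active = fluorescence ratio B-score at or below minus 3 SD of library scores, with starting-brightness B-score within 2 SD, cut at about -4.2 in these data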;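 also: channel flux triggered by added potassium and thallium sulfate stimulus; B-score of peak minus minimum fluorescence over baseline after thallium stimulus; more negative B-score means stronger Kir2.1 block with less thallium influx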
Target sequence (P35561 whole entry, looked up): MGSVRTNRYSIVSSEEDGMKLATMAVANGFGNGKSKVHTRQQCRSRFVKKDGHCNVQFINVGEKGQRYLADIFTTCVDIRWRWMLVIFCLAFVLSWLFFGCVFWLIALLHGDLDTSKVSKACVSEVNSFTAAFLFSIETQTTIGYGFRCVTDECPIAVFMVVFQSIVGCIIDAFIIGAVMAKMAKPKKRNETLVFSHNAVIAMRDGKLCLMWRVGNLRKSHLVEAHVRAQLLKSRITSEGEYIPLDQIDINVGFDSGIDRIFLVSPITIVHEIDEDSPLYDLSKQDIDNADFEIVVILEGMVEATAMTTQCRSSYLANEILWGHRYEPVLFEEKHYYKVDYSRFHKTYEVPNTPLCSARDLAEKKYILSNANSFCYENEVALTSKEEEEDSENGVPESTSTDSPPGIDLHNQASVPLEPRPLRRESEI
KCNQ1 inh: human KCNQ1 channel inhibition | P51787 | CHO-K1 KCNQ1, FluxOR thallium flux fluorescence; stronger effect = higher value | B-score at 10 µM | hit rate 1.3% among 310,000;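 active = compounds whose thallium flux B-score, printed positive for inhibition, exceeds three library SD while starting fluorescence stays within three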;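 also: channel opened by potassium depolarization with thallium stimulus after 20 min compound exposure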
hERG protect: shields human hERG channel from block by proarrhythmic agents | hit rate 0.51% among 310,000 | CHO-hERG, FluxOR thallium flux, dofetilide IC70 present | AID 1511 | Q12809 | activation (rescue from dofetilide block), less the hit threshold, % at 10 µM;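 active = activation above the mean of controls blocked by dofetilide plus 5 SD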;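 also: thallium influx through hERG after potassium depolarization seen as dye fluorescence rise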
KCNK9 block: blocks the human KCNK9 two-pore domain potassium channel | hit rate 1.2% among 310,000 | HEK293 KCNK9, FluxOR thallium flux fluorescence; stronger effect = lower value | Q9NPC2 | AID 488922 | B-score at 10 µM;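 active = ratio B-score over 3 SD below the library mean, with starting fluorescence within 5 SD of its mean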;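 also: negative B-score means less thallium flux so channel inhibition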
Active calls of the source: *; i = inactive; nt = no result given.

SMILES	KCNK3 block	KCNQ1 act	Kir21 block	KCNQ1 inh	hERG protect	KCNK9 block
CCOC(=O)C(C)On1c(-c2ccc(Cl)cc2)nc2ccc([N+](=O)[O-])cc21 (stereo unspecified)	i	i	0.57	9*	-2.3	i
O=C(NC(=S)Nc1cccc(Cl)c1N1CCCCC1)c1ccco1	i	16*	0.41	i	3.4	i
O=S(=O)(NCCc1ccccc1)c1ccc(Br)s1	i	i	-4.25*	i	-6.1	i
CCOc1ccc(/C=C/C2=Cc3c(sc(NC(=O)CSc4n[nH]c(N)n4)c3C#N)C(C)(C)C2)cc1	-8.8*	i	0.12	i	-16.2	i
COc1ccc(NC(=O)c2cccs2)cc1NC(=O)c1ccco1	i	i	-0.57	i	-5.3	i
CCC(=O)OCOc1ccc(/C=C2/CCC(CN(C)C)C2=O)cc1 (stereo unspecified)	i	nt	nt	nt	nt	nt
CCCCN(C(=O)c1ccc(S(=O)(=O)N(C)c2ccccc2)cc1)c1c(N)n(CCC)c(=O)[nH]c1=O	i	nt	nt	nt	nt	nt
O=C(CN1CCN(CC(=O)Nc2cccc(F)c2)CC1)NCC1(N2CCOCC2)CCCCC1	i	nt	nt	nt	nt	nt
CCCN(Cc1nnc(-c2ccccc2Cl)o1)C(=O)c1oc2ccccc2c1C	i	i	0.04	6*	-14.1	i
Fc1ccc(NC(=S)NCCc2ccc(Cl)cc2)cc1	i	i	-4.44*	i	-21.7	i
CCCCC(CC)CN1C(=O)/C(=C/c2ccncc2)SC1=S (stereo unspecified)	i	i	-3.5	7*	-2.9	i
Cc1ccc2nc(N(CCCN(C)C)C(=O)c3cc(-c4cccs4)nc4ccccc34)sc2c1	i	i	-1.16	8*	-30.8	i
Fc1ccc(C(c2nnnn2Cc2ccccc2)N2CCSCC2)cc1 (stereo unspecified)	i	i	-0.33	i	-3.6	i
COC(=O)c1ccc(S(=O)(=O)NCc2ccccn2)n1C	i	i	1.29	i	-3.1	i
Cc1ccccc1C(=O)Nc1nc(=S)ss1	i	9*	-0.05	i	20.5*	i
CCOC(O)[C@H]1N[C@@H](c2ccc(Cl)cc2)[C@@H]([N+](=O)[O-])[C@@H]1c1ccccc1 (stereo partly specified)	i	i	-1.52	i	-4.1	-7.08*
CC1CCCCC1NCC(=O)NCc1ccc(F)cc1 (stereo unspecified)	i	i	0.55	i	4.7*	i
Cc1cccc(CN2CCc3c([nH]c4ccccc34)C2)c1	i	i	-5.87*	i	-6.9	i
O=C1C(Cc2ccccc2)Nc2ncnc(N3CCN(c4ccccc4)CC3)c2N1Cc1ccc(Br)cc1 (stereo unspecified)	i	nt	nt	nt	nt	nt
CCOc1ccccc1N1CCN(C2=C(NS(=O)(=O)c3cccs3)C(=O)c3ccccc3C2=O)CC1	i	i	1.53	i	-7.5	-6.62*
Cc1c(NC(=O)c2ccc3c(c2)OCO3)cccc1-c1nc2ccccc2o1	i	i	-0.31	i	6.0*	i
Cn1cc([N+](=O)[O-])c(C(=O)N/N=C\c2c[nH]c3ccccc23)n1	i	i	-0.26	i	-3.1	i
S=c1[nH]c2ccc(Cl)cc2s1	i	69*	0.39	i	52.5*	i
CCC(C)c1ccccc1NC(=S)NC(=O)c1ccco1 (stereo unspecified)	i	29*	-1.22	i	31.7*	i
Cc1nnc(SCC(=O)Nc2ccccc2F)n1-c1ccc(F)cc1	i	i	0.35	i	-9.1	i
SMILES	KCNK3 block	KCNQ1 act	Kir21 block	KCNQ1 inh	hERG protect	KCNK9 block
CN(C(=S)NC(=O)c1ccccc1Br)C1CCCCC1	i	13*	0.87	i	2.0	i
O=C(NC1CCCC1)c1cccnc1N1CCCCCC1	i	i	0.48	i	5.0*	i
COc1ccc(S(=O)(=O)NC(C)C(=O)NCc2ccccn2)cc1OC (stereo unspecified)	i	i	-0.08	i	-6.9	i
Cc1cc(NC(=O)CSc2nc(=O)n(CCCN(C)C)c3c2CCCC3)no1	i	i	-1.54	i	-8.0	i
CN1CCN(c2ccccc2NC(=O)c2ccc(-c3ccccc3)cc2)CC1	-8.76*	i	-1.76	i	-14.2	i
CCOC(=O)Cc1c(C)nc2c(-c3ccc(Cl)cc3)c(C)nn2c1C	i	i	0.41	i	-6.3	i
CN(C)c1ccc(C(C(=O)NCc2ccccc2)N(Cc2cccnc2)C(=O)c2snc(C(N)=O)c2N)cc1 (stereo unspecified)	i	i	-0.82	8*	-9.2	i
COCCNCCCCOc1ccccc1-c1ccccc1	i	i	-6.28*	i	-2.0	i
CCSc1cc(N2CCCC2)nc(-c2ccc(C)cc2)n1	i	i	1.6	i	1.2	i
CCOC(=O)Nc1nc2ccc(Cn3cccc3)cc2[nH]1	i	nt	nt	nt	nt	nt
OCCCc1nc2n(n1)C(c1ccccc1Cl)C=C(c1cccs1)N2 (stereo unspecified)	-10.2*	i	-2.49	i	-16.7	i
O=[N+]([O-])c1cccc(/C=C/C=N/Nc2nc(N3CCCCC3)nc(N3CCCCC3)n2)c1	i	i	-1.3	6*	1.4	i
O=C(NC(=S)N(CCc1ccccc1)CCc1ccccc1)c1ccco1	i	47*	-3.3	i	36.7*	i
CCn1c(=N)c(S(=O)(=O)c2ccc(C)cc2)cc2c(=O)n3ccccc3nc21	nt	i	-1.33	i	-2.4	i
CCNC(=S)NNC(=O)c1cc(-c2cccnc2)nc2ccccc12	i	i	1.6	i	-10.5	i
COc1ccc(C(C(=O)OCCN(C)C)c2ccccc2)cc1 (stereo unspecified)	i	i	-1.33	i	-3.3	-6.81*
CC1CCN(C(=O)c2ncn(Cc3ccccc3)c2C(=O)N2CCC(C)CC2)CC1	i	nt	nt	nt	nt	nt
CCn1c(=O)c(C(=O)NNS(=O)(=O)c2ccc(Br)cc2)c(O)c2ccccc21	i	i	-0.02	6*	-9.1	i
Clc1cccc(Cl)c1CSc1cc2c(nn1)-c1ccccc1CC2	i	i	0.43	i	-20.6	i
O=C(c1ccc(Br)o1)N1CCc2ccccc21	nt	i	-1.44	i	-10.9	i
O=C(N/N=C/c1ccc(O)cc1)c1csc2c1CCCC2	i	i	1.13	i	-17.3	i
O=C1ON=C(c2cccc([N+](=O)[O-])c2)/C1=C/c1ccc(O)cc1	i	i	-6.76*	7*	-25.4	i
CCCCCC(=O)NC(=S)Nc1ccc2oc(=O)ccc2c1	i	i	-0.39	i	-14.6	i
